Data on three compounds can be found in ChEMBL document CHEMBL1153776, “Synthesis and immunosuppressive activity of cyclolinopeptide A analogues containing homophenylalanine” (Eur J Med Chem, 2009).

A short description of data set [1]: Toxicity in mouse WEHI164 clone 13 cells at 100 ug/ml after 24 hrs by MTT assay. The note with it: wehi-164, 24 h. A digest of the protocol: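 WEHI 164.13 cells exposed 24 h to peptides (DMSO then culture medium) or DMSO control solutions. Viability measured by MTT colorimetric method and expressed as percentage of OD relative to matching solvent dilutions (taken as 100%). Student's t-test for statistics.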
Background: Tetrazolium assays rely on reduction of a dye to a coloured formazan, in cell work by metabolically active cells.

The next data set relates to B. Kind of data set: Immunosuppressive effect on CBA mouse B cells assessed as inhibition of mitogen-induced proliferation after 3 days by MTT assay. Type of data set: functional, cell-based.
Data set [2] relates to Splenocyte. Kind of data set: Immunosuppressive activity against sheep erythrocytes-induced humoral immune response in CBA mouse splenocyte assessed as inhibition antibody forming cells at 100 ug/ml after 4 days. It is filed as functional. Also noted: scale not given: the % may be the effect or the level left. A digest of the protocol:
(§1)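 Donor CBA mice (12-week-old, both sexes) sensitized with 0.2 ml of 1% SRBC suspension; spleens harvested four days later, erythrocytes lysed with 0.83% ammonium chloride. Splenocytes (5 ×10⁶/ml/well) cultured with SRBC (0.1 ml of 0.005% suspension) plus peptides (DMSO, then medium). After four days, antibody-forming cells counted; mean AFC numbers from quadruplicate wells ± SE.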

The next data set relates to T-cell. The experiment in a line: Immunosuppressive effect on CBA mouse T cells assessed as inhibition of mitogen-induced proliferation at 100 ug/ml after 3 days by MTT assay. Type of data set: functional, cell-based.
The subject of data set [3] is Splenocyte. Kind of data set: Immunosuppressive activity against sheep erythrocytes-induced humoral immune response in CBA mouse splenocyte assessed as inhibition antibody forming cells after 4 days. Type of data set: functional, cell-based. Summed up:
as §1

The source made the active and inactive calls. No cut-off for these calls is given here. Non-standard residues stand in square brackets, D forms with d. Residues, ends and D or L forms follow the SMILES beside them. hPhe = N[C@@H](CCc1ccccc1)C(=O)O

Regarding `CC[C@H](C)[C@@H]1NC(=O)[C@H](CC(C)C)NC(=O)[C@H](CCc2ccccc2)NC(=O)[C@H](Cc2ccccc2)NC(=O)[C@@H]2CCCN2C(=O)[C@@H]2CCCN2C(=O)[C@H](C(C)C)NC(=O)[C@H](CC(C)C)NC(=O)[C@H]([C@@H](C)CC)NC1=O` (cyclo(F[hPhe]LIILVPP)), the results for the Activity (in data set [1]; in the data set on Splenocyte [2]) were 47.19% and 92%, respectively. Also, in the data set on B, the result was Active.

Consider `CC[C@H](C)[C@@H]1NC(=O)[C@H](CC(C)C)NC(=O)[C@H](Cc2ccccc2)NC(=O)[C@H](CCc2ccccc2)NC(=O)[C@@H]2CCCN2C(=O)[C@@H]2CCCN2C(=O)[C@H](C(C)C)NC(=O)[C@H](CC(C)C)NC(=O)[C@H]([C@@H](C)CC)NC1=O` (cyclo(FLIILVPP[hPhe])), for which, in the data set with T-cell, the result was Active. The Activity in the data set on Splenocyte [2] was determined as 94.5%.

Turning to `CC[C@H](C)[C@@H]1NC(=O)[C@H](CC(C)C)NC(=O)[C@H](CCc2ccccc2)NC(=O)[C@H](CCc2ccccc2)NC(=O)[C@@H]2CCCN2C(=O)[C@@H]2CCCN2C(=O)[C@H](C(C)C)NC(=O)[C@H](CC(C)C)NC(=O)[C@H]([C@@H](C)CC)NC1=O` (cyclo(IILVPP[hPhe][hPhe]L)), the result in the data set with Splenocyte [3] and in the data set with B was Active.
